The RNAGym collection of RNA variant scans (doi:10.1038/s41586-018-0170-7)

B1: tRNA (parent)
chain: GUUCCGUUGGCGUAAUGGUAACGCGUCUCCCUCCUAAGGAGAAGACUGCGGGUUCGAGUCCCGUACGGAACG

Variants of: B1
Test: yeast fitness, log relative to wild type (ln ratio); higher = fitter; tRNA-Arg(CCU), competitive growth, 37 C, 1 M NaCl
Method in brief: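 A combinatorial tRNA-Arg(CCU) variant library was carried on a HIS3 centromeric plasmid in BY4742 lacking the chromosomal gene, from two independent transformations. Pools grew 4 generations in SC-HIS at 30 °C, then ~6.5 generations (~26.5 h) in SC-HIS 1M NaCl at 37 °C, with three outputs per input. Variants were counted by 125 bp paired-end Illumina sequencing. Fitness is ln of each genotype's generations (OD-scaled log2 output/input frequency, inverse-variance weighted across replicates) over the wild-type's.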

Variant	yeast fitness (ln)
U2C C27U C66A A69G A70G C71U	-0.142
U2C G6A C27U C46U C66U A70G C71U	-0.0332
U2C G6A C27U A43C C46U C66A C71U	-0.216
U2C G6A A70U	-0.0455
G6A A43C C46U C66U A69G A70U	-0.159
U2G G6A C27U C46U C66U C71U	-0.17
U2G G6A A43C C46U A70G C71U	-0.209
G1A G6U C66A C71U	0.00231
G6A A43C C46U C66A A69G A70U	-0.317
G1A C27U A43C C46U A69G A70U C71U	-0.366
G6A A43C C46U C66U A70U	-0.183
U2C G6U C46U C66A A69G A70G C71U	-0.0159
G6U C66U A70U	-0.122
U2G G6U C27U C46U C66A A69G C71U	-0.293
U2C G6A A43C C66A A70U C71U	-0.261
G6U C27U A43C A70G C71U	-0.348
C27U C66A	-0.0595
G1A U2C G6U C27U C66A A70G C71U	-0.0489
U2G G6A A43C C66U A70U	-0.0213
U2C G6A C27U A69G A70U	-0.115
G1A U2C G6A C46U A70G	-0.179

Variant	yeast fitness (ln)
U2C G6U C27U A43C C46U C66U	-0.0875
G6A C27U C46U A70U	-0.144
U2C G6U C27U A43C C66U A70U	-0.156
G1A U2G A69G	-0.104
G1A G6A C27U A43C C46U C66U A70U	-0.318
C27U A69G A70U	-0.206
U2G C66U A69G	-0.195
G1A U2G C27U C46U A69G A70G	-0.21
U2C G6A C27U A70U	-0.0574
G1A C27U C46U C66A A69G A70U	-0.179
G6U C27U A43C C66U A69G A70G	-0.528
G1A C27U A43C C46U C66U A70G	-0.226
G1A U2C G6U A43C C46U C71U	-0.143
G6U C27U C46U C66A A70G	-0.04
G6U A43C C66U A69G A70U C71U	-0.393
U2G A43C C66U A69G C71U	-0.455
G6U A69G C71U	-0.233
G1A C27U A43C C46U C66A A70U	-0.155
U2C G6U A43C C46U A70G	-0.113
G1A G6A C27U A43C C46U C66U A69G A70U	-0.471
G1A U2G C27U A69G C71U	-0.251

Variant	yeast fitness (ln)
G1A U2G G6A C66U A70U	-0.319
C27U A43C C66A A70G	-0.135
G1A G6U C66U A69G A70U C71U	-0.525
G1A G6A C66U	-0.113
G6A C27U A69G A70G C71U	-0.265
C27U C66A A69G A70G	-0.25
U2C C46U C66U A69G A70G C71U	-0.0462
G6A C27U A43C C46U A69G A70G C71U	-0.306
U2G G6A C46U A69G A70G	-0.115
G1A U2C C27U A43C A69G A70U	-0.307
U2G G6U A43C C71U	-0.17
C27U A43C C46U C66A A70U C71U	-0.301
G6A C27U C46U C66U C71U	-0.0799
G1A C27U C46U A70U	-0.088
U2C C27U A43C C46U C66A A70U	-0.0988
G1A G6U A43C C66A A70G C71U	-0.517
U2C C27U C46U C66A C71U	-0.0945
G6A C27U C66A A70G	-0.136
A43C C46U C66A A70U C71U	-0.128
U2G C27U A43C C66A A69G A70U	-0.291
G6A C27U C46U C66U A69G A70U C71U	-0.302

Variant	yeast fitness (ln)
G1A G6U C46U C66A	-0.0835
U2G G6U C27U A43C C46U C66U A70U C71U	-0.378
G1A C46U C66A A69G A70G C71U	-0.178
G1A G6A A43C C46U C66U A70U	-0.24
G1A U2G C46U A70U	-0.115
G1A U2G G6U A69G A70G	-0.183
U2C G6U A43C A69G A70U	-0.152
C46U C66A A69G A70U	-0.0373
G1A U2G G6U C27U C66U A69G A70G C71U	-0.446
U2G C66U A70G	-0.0789
G6A C27U A43C C66A A70G	-0.337
G1A G6U C46U A69G A70U	-0.0951
U2G A43C C46U A70G	-0.0614
G1A G6U C27U A69G A70U	-0.29
U2G G6U C27U A43C C66U A69G A70G C71U	-0.51
G1A U2G G6A A43C C46U C66A A69G A70U C71U	-0.286
G6U C46U A70U C71U	-0.189
U2G C66A	-0.0285
G6U C66U A69G A70G C71U	-0.293
U2C G6U A43C C66U C71U	-0.349
U2G C27U A43C C66U A69G A70U	-0.346
